TRPC4 block: inhibitors of mouse TRPC4 channel; B-score at 10 µM; HEK293 TRPC4beta/mu-opioid, DAMGO-evoked Fluo4 calcium flux; active compounds read low; 300,000 compounds, 0.39% hits; Q9QUQ5;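 active = B-score over 3 SD under the library average, no early fluorescence shift, positive overall ratio signal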
Target sequence (Q9QUQ5 whole entry, looked up): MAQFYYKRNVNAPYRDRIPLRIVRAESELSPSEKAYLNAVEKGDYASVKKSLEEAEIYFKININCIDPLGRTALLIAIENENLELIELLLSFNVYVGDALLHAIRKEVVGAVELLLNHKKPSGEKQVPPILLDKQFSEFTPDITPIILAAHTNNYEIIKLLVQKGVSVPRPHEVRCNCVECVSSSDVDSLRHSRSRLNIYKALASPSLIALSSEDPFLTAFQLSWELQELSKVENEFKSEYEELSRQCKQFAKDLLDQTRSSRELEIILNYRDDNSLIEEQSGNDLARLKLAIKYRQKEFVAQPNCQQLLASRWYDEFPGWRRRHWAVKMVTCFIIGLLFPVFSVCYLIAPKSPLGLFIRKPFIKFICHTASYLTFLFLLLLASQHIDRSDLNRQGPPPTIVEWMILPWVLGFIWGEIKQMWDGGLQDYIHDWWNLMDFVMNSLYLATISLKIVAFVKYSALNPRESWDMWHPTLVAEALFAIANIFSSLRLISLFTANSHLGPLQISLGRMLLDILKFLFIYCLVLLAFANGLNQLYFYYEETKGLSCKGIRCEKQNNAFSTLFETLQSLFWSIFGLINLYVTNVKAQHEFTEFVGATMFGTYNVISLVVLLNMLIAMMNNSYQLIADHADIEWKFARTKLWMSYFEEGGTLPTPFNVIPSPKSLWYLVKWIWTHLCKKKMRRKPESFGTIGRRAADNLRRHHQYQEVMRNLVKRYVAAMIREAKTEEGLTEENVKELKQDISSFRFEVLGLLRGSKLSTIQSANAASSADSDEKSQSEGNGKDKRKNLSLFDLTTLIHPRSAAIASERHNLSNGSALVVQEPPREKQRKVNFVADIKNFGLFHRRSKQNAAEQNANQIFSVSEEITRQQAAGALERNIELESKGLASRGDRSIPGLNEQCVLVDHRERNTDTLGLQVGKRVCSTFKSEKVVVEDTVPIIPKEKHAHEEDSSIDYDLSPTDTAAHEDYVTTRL
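Material: HEK293 cells with stable TRPC4beta plus mu-opioid receptor expression / Probe or stimulus: DAMGO in two steps, submaximal then maximal / Compound: single concentration per test compound / Technique: kinetic Fluo4 fluorescence imaging of calcium influx / Read-out: per-well B score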
TRPC4 PAM: allosterically enhances the mouse TRPC4 cation channel. HEK293 TRPC4beta/mu-opioid, DAMGO EC20, Fluo-4 Ca2+ flux; active compounds read high. Q9QUQ5. AID 2227. B-score at 10 µM. 310,000 compounds, 0.42% hits;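 active = B-score of calcium response area above 5 SD of library B-scores, with initial fluorescence ratio within 5 SD of library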;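 note: B-score of integrated fluorescence ratio over time as area under calcium response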
TRPC4 act: TRPC4 (mouse) channel activation; 310,000 compounds, 0.49% hits; HEK293 TRPC4beta/mu-opioid, Fluo4 calcium fluorescence; active compounds read high; B-score at 10 µM; Q9QUQ5;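 active = B-score above 5 SD of library B-scores, and initial fluorescence ratio not above library mean plus 5 SD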;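 note: positive B-score marks a calcium rise read as TRPC4 activation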
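System: HEK293 cells stably co-expressing mouse TRPC4beta and mu-opioid receptor; Schedule: Fluo4 dye loading 45 min at room temperature, 110 s recording; Detection: Fluo4 fluorescence, kinetic; Evaluation: B-scored integrated calcium fluorescence ratio; Controls: buffer (low) and maximal DAMGO (high).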
TRPC6 inh: blocks the mouse TRPC6 cation channel | HEK293-TRPC6, membrane potential dye, ACh-evoked depolarization; active compounds read low | Q61143 | 310,000 compounds, 1.1% hits | B-score at 10 µM | AID 2553;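 active = B-score under library mean minus 3 SD, initial fluorescence not abnormally high, positive integrated signal ratio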;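 note: B-score derived from integrated fluorescence ratio over the kinetic read; more negative B-score means stronger inhibition of depolarization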
TRPC6 act: activates the mouse TRPC6 cation channel. B-score at 10 µM. 310,000 compounds, 0.13% hits. Q61143. HEK293-TRPC6 membrane potential dye fluorescence; active compounds read high;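 active = B-score of the integrated fluorescence ratio above library mean plus 3 SD, and starting fluorescence ratio within library mean plus 5 SD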;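 note: higher score means more depolarization so channel activation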
Active calls of the source: *; i = inactive. An excerpt weighted towards active compounds, which were near 2.3% of everything screened.

SMILES	TRPC4 block	TRPC4 PAM	TRPC4 act	TRPC6 inh	TRPC6 act
CCCn1c(N2CCN(C)CC2)nc2c1c(=O)[nH]c(=O)n2C	i	i	i	i	i
N#Cc1ccc(-c2ccccc2)nc1SCCN1CCOCC1	i	20*	i	i	i
Cn1c(=O)c2sccc2n2c(CCCC(=O)Nc3ccccc3)nnc12	i	i	i	i	i
CC(C)c1ccc(N(CCc2ccccn2)C(=O)C(C)(C)C)cc1	i	i	i	i	i
Cc1cc(C(=O)N(C)CC(=O)Nc2cccc(F)c2)no1	i	i	i	i	i
CN1CCN(C2Cc3ccc(F)cc3Sc3cc(F)c(Cl)cc32)CC1 (stereo unspecified)	i	i	i	i	i
C=CCNC(=O)c1ccc(NC(=O)C2=CSCCO2)cc1	i	i	i	i	i
Cc1ccc(C(=O)Nc2c(-c3cccs3)nc3cc(C)ccn23)cc1	i	i	i	i	i
CN(C)CCCN(C(=O)c1ccc(C(=O)c2ccccc2)cc1)c1nc2ccc(F)cc2s1	i	i	121*	i	i
CCN(CC)CC(C)(C)COC(=O)c1oc2ccccc2c1C	i	i	i	i	i
Cc1cccc(Cn2c(C(C)(C)C)cc3cccnc32)c1	-6*	i	i	i	i
Cc1cccc(NC2CCCCC2NS(=O)(=O)c2ccccc2)c1 (stereo unspecified)	i	13*	i	i	i
Cc1cc(NCCCCO)n2c(nc3ccccc32)c1C#N	i	i	i	i	i
O=C(O)c1ccc(N/N=C/c2ccc(C(F)(F)F)cc2)cc1	-5*	i	i	i	i
O=C(O)Cn1c2c(c3ccccc31)CSc1ccc(Cl)cc1-2	i	i	i	i	i
CCN(CC)CC#CCC(O)(c1ccccc1)c1ccccc1	i	i	i	i	i
COC(=O)CSc1nnc(-c2sc3cc(OC)ccc3c2Cl)n1C	-6*	i	i	i	i
O=C1C=C(N2CCOCC2)c2ccccc2C1=O	i	i	i	i	i
CCCCN(C)CCCNC(=O)c1ccc2c(c1)NC(=O)C(N1CCOCC1)S2 (stereo unspecified)	i	12*	i	i	i
CCOc1ccc(CCNC(=O)c2cccc(S(=O)(=O)N3CCCCC3)c2)cc1OCC	i	i	i	i	i
O=C(NCc1ccccc1)c1c(Cl)nc(Cl)c(Cl)c1Cl	-6*	i	i	i	i
O=[N+]([O-])c1cc(C(F)(F)F)ccc1NC1CCN(Cc2ccccc2)C1 (stereo unspecified)	i	50*	i	i	i
CCC1(c2ccc(F)cc2)NC(=O)N(CC(=O)Nc2cccc(S(=O)(=O)N3CCCCC3)c2)C1=O (stereo unspecified)	i	12*	i	i	i
COc1ccc(CCNc2nc(C)nc3c2oc2ccccc23)cc1OC	i	i	i	i	i
Clc1ccc(-c2c[n+]3c(n2-c2ccccc2)SCC3)cc1	i	i	i	i	i
SMILES	TRPC4 block	TRPC4 PAM	TRPC4 act	TRPC6 inh	TRPC6 act
COC(=O)c1c(NC(=O)C(=O)NCC2CCCO2)sc2c1CC(C)(C)OC2 (stereo unspecified)	i	i	i	i	i
CCc1ccc2[nH]c3nc(N/N=C/c4ccc(O)cc4O)nnc3c2c1	i	i	i	i	i
O=C(Nc1ccc2c(c1)CCCN2C(=O)c1cccs1)c1c(F)cccc1Cl	i	i	i	i	i
CN(C)CCCn1c(=O)n(Cc2ccco2)c(=O)c2c3c(sc21)CCCCC3	i	i	i	i	i
CN1CCN(Cc2c(C(=O)N/N=C/c3cccc(Br)c3)nnn2-c2nonc2N)CC1	i	i	43*	i	i
Cc1ccc(NS(=O)(=O)c2cccc(C(=O)NCC(c3ccc(F)cc3)N3CCOCC3)c2)cc1 (stereo unspecified)	i	i	i	i	i
O=C(NCc1ccccn1)c1ccc(OC2CCN(Cc3cccs3)CC2)cc1	i	i	i	i	i
O=C(NC(=S)NNC(=O)[C@H]1C[C@@H]1c1ccccc1)c1cccc(F)c1	i	i	211*	i	i
CC1(C)Cc2c(cnn2-c2ccccc2)C(NC(=O)CCCN2CCCCC2=O)C1 (stereo unspecified)	i	i	i	i	i
CCCCOc1ccc(CSCCN=C(N)N)cc1	-6*	i	i	i	i
CCC1=NN(C(=O)c2ccc(Cl)cc2)C(O)(c2ccccc2)C1 (stereo unspecified)	i	i	i	i	i
CCCCCCOc1ccc(/C(C)=N/NC2=NCCN2)cc1[N+](=O)[O-]	i	i	i	i	i
Cc1ccc(-c2nc(C)sc2CC(=O)OCC(=O)Nc2cccc([N+](=O)[O-])c2)cc1	i	i	i	i	i
CCCCC(=O)Nc1cccc2c1C(=O)N(c1ccccc1)C2=O	i	24*	i	i	i
O=S(=O)(Cc1ccccc1)N1CCC(c2nc(-c3cccs3)no2)CC1	i	17*	i	i	i
CCOC(=O)/C(=C\c1ccc(Cl)cc1)c1nc2sc(C)c(C)c2c(=O)[nH]1	i	11*	i	i	i
NN=C1c2cc([N+](=O)[O-])ccc2-c2ccc([N+](=O)[O-])cc21	i	18*	i	i	i
Cc1ccc(NC(=O)c2cccs2)cc1	-6*	i	77*	i	i
COC(=O)c1ccccc1NC(=O)NC1CC1	i	i	i	i	i
CCOc1ccccc1N(C(=O)c1snc(C(N)=O)c1N)C(C(=O)NCc1ccccc1)c1ccc(O)cc1 (stereo unspecified)	-9*	i	i	i	i
COc1ccc(C2=CSC3=NCCN23)cc1Cl	i	i	i	i	i
Cc1cccc(C(=O)NC(=S)NNC(=O)COc2ccc(Cl)cc2)c1	i	i	68*	i	i

Bioassay records as filed in PubChem.
